# Assay outcomes: PubChem BioAssay, several laboratories
# A selection: hits, their analogues and other compounds. The true share with any hit is near 5.5%.
# tolC growth inh: E. coli tolC mutant growth inhibition; growth inhibition, % at 10 µM (by protocol); 65,000 tested, 2.2% active; E. coli BW25113 tolC mutant growth, OD615; AID 573;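 active = growth inhibition at or above a cutoff equal to the mean over every tested compound plus 3 SD, cut at about 60% in these data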;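 also: growth measured after 20 h incubation at 37 °C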
#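 Doses: one dose of 10 µM final / Material: E. coli BW25113 ΔtolC::kan, tolC deletion mutant strain / Buffer or medium: LB with kanamycin 50 µg/mL / Evaluation: percent growth inhibition / Detection: optical density read at 615 nm / Incubation: 37 °C, 20 h exposure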
# PLAP act: human PLAP activation; 96,000 tested, 1.2% active; purified PLAP enzyme, luminescent substrate read-out; active compounds read high; activation fold at 20 µM; P05187; AID 696; in the data active = activation fold above about 2
# Target sequence (P05187 whole entry, looked up): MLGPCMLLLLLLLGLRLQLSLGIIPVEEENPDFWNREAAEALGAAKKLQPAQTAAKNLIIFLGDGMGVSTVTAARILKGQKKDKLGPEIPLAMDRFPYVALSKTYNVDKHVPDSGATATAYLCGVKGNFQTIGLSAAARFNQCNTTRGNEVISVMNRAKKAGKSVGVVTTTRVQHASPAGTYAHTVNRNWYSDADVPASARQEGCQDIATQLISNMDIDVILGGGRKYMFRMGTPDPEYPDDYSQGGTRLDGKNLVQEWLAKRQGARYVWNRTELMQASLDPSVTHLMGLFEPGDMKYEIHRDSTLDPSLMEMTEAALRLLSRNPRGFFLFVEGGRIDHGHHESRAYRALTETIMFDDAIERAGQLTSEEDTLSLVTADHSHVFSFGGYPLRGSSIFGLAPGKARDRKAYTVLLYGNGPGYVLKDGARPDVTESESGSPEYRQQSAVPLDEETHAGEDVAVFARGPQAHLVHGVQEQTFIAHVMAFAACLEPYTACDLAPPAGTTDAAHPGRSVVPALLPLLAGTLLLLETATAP
# PostGolgi yeast: growth inhibition of a yeast mutant, post-Golgi transport screen; post-Golgi transport phenotypic cell assay; inhibition, % at 10 µM; 98,000 tested, 0.9% active;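 also: yeast cells grown in 1536-well plates; yeast grown about 18 h at 30C before absorbance read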
# HePTP inh: blocks human HePTP tyrosine phosphatase; P35236; recombinant HePTP phosphatase activity, OD absorbance; inhibition, % at 20 µM; 110,000 tested, 0.64% active; AID 521; in the data active = inhibition above about 50%;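 also: plate controls were vehicle for no effect and reference inhibitor for full effect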
# PostGolgi ctrl: inhibits growth of the yeast control strain; efflux-deficient yeast background strain, growth absorbance A615, 16 h; inhibition, % at 10 µM; 98,000 tested, 5% active
# Ecoli WT expand: E. coli BW25113 growth inhibition, expanded screen. OD600 absorbance. 98,000 tested, 0.15% active. AID 710. growth inhibition, % at 100 µM;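 active = growth inhibition above about 50% at one test dose, limit read from the data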;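 also: growth measured after 20 h incubation at 37 °C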
# * marks the source's active call; other numbers are inactive results; . = not tested or not shown. Rule as the data show it, unless noted: active = inhibition above about 30%; inactive = the rest.
SMILES,tolC growth inh,PLAP act,PostGolgi yeast,HePTP inh,PostGolgi ctrl,Ecoli WT expand
Cc1c(C(=O)NCc2ccccc2)oc2ccc(S(=O)(=O)N3CCCC3)cc12,17,0.9,-6,-5,7,-5
O=C(CNC(=O)c1cccs1)NCC(=O)OCc1ccc(Cl)cc1Cl,.,0.9,-5,.,13,-4
O=C(c1ncn[nH]1)N1CCN(c2nc(-c3ccccc3)cs2)CC1,11,2.6*,9,13,8,5
O=S1(=O)CCC(NC(=S)N/N=C/c2ccc(-c3cc(Cl)ccc3Cl)o2)C1 (stereo not given),.,.,.,7,.,.
CN(C)c1nc(SCc2ccc(Cl)cc2)nc2c1CCCC2,.,1,12,.,37*,0
Nc1nc(Cl)cc(N2CCC(c3cc(-c4ccc(Cl)cc4Cl)n[nH]3)CC2)n1,.,1.2,43*,.,82*,6
CC1CCN(C(=O)CSc2nnc(CNc3ccc(F)cc3)n2Cc2ccco2)CC1,.,1.2,3,.,1,7
CC1CC(Nc2ccccc2)c2ccccc2N1C(=O)NC1CCCCC1 (stereo not given),.,.,.,7,.,.
CC(=O)Nc1ccc(S(=O)(=O)n2c(C)cc(C)nc2=O)cc1,.,.,.,2,.,.
O=C(NCCCN1CCN(c2ccccc2)CC1)Nc1ccccc1C(F)(F)F,-15,1.7,-6,6,8,4
CC(=O)NCCn1c(SCc2ccc(C)cc2C)nc2ccccc2c1=O,.,2.5*,0,.,33*,-4
Cc1nn(C(C)C(=O)NCc2ccccc2Cl)c(=O)c2c1sc1ccccc12 (stereo not given),.,1.4,-13,.,55*,-5
Cc1c(C(=O)NCCSCc2ccc(Cl)cc2Cl)cccc1[N+](=O)[O-],.,1.3,1,.,55*,-15
CCOC(=O)C1=C(C)NC(=O)CC1c1ccc([N+](=O)[O-])cc1 (stereo not given),.,.,.,4,.,.
CCc1ccc2c(Cl)c(C(=O)N/N=C/c3c[nH]c4ccccc34)sc2c1,.,1,1,.,42*,-7
O=C(Nc1nccs1)c1cc2c(s1)CCCCC2,.,1.2,-10,.,26,12
Cc1cccc(-n2c(SCc3cc(=O)n4c(C)cccc4n3)nc3[nH]ncc3c2=O)c1,.,2.8*,5,.,8,3
COC(=O)c1cccc(-n2nnnc2SCC(=O)Nc2nc3c(s2)CCCC3)c1,84*,1.2,1,1,28,-5
CC(C)(C)C(=O)Nc1ccc(C(=O)NCc2cccnc2)cc1,.,1,-4,.,6,1
O=C(NCCc1ccccc1)C1CCN(S(=O)(=O)N2CCCC2)CC1,-6,1.2,33*,-5,-4,5
Cc1cccc(N2CCC(N=CN3CCCCC3)=N2)c1,.,.,.,2,.,.
Cc1c(NC(=O)C(c2ccccc2)c2ccccc2)cccc1[N+](=O)[O-],.,.,.,1,.,.
CS(=O)(=O)N1CCN(c2nnc(-c3ccccc3)c3ccccc23)CC1,13,1.8,0,-3,10,1
CC12c3ccccc3C(C)(c3ccccc31)C1C(=O)N(c3ccc(C(=O)O)cc3)C(=O)C12 (stereo not given),.,.,.,1,.,.
O=C(Nc1ccc2ccccc2c1)c1cc([N+](=O)[O-])ccc1Br,.,.,.,4,.,.
SMILES,tolC growth inh,PLAP act,PostGolgi yeast,HePTP inh,PostGolgi ctrl,Ecoli WT expand
CC1CC(C)CN(CCOc2ccc(Cl)cc2Cl)C1 (stereo not given),.,1.3,89*,.,29,40
COC(=O)C1=C(C(=O)OC)N(c2ccccc2)/C(=C2/C(=S)C(C)(C)Nc3ccccc32)S1,.,.,.,-1,.,.
Cc1c(Cl)cccc1N=C1NC(=O)/C(=C/c2ccc(-c3ccccc3C(=O)O)o2)S1,.,.,.,98*,.,.
COc1ccc(OC)c(/C=C/C(=O)Nc2ccc(OC)cc2OC)c1,.,.,.,-18,.,.
O=c1c2c(nc3c(-c4cccc5ccccc45)c[nH]n13)CCC2,65*,1.7,-2,-6,-1,-2
C/C(=N\NC(=O)C1CCCN(S(=O)(=O)c2ccccc2)C1)c1ccccn1 (stereo not given),.,2*,26,.,4,3
Cc1ccc(C(=O)N/N=C/C=C/c2ccc([N+](=O)[O-])cc2)cn1,.,.,.,9,.,.
Cc1sc(NC(=O)C2CC(O)CN2C(=O)OC(C)(C)C)nc1-c1ccccc1 (stereo not given),.,.,.,0,.,.
O=[N+]([O-])c1ccc(S(=O)(=O)N(CCO)C2CCCCC2)cc1,.,.,.,9,.,.
CCCCc1nc(N2CCOCC2)c(C#N)c2c1CCCC2,27,1.2,5,3,25,5
Cn1ccnc1C(O)c1cc(C(C)(C)C)c(O)c(C(C)(C)C)c1 (stereo not given),29,2.2*,-1,-3,7,11
CC(C)c1ccc(/C=C/C(=O)Nc2ccc(C(N)=O)cc2)cc1,.,.,.,104*,.,.
OC(c1ccc(Br)cc1)C12CN3CN(CN(C3)C1)C2 (stereo not given),.,.,.,104*,.,.
CC1CN(C(=O)N2c3ccccc3Sc3ccccc32)C(C)CC1=O (stereo not given),43,1.6,-1,-8,37*,-7
CN(C)S(=O)(=O)Oc1ccsc1C(=O)Nc1ccccc1Cl,.,0.9,4,.,15,-2
COc1ccc(C2/C(=C(/O)c3ccc(C)cc3)C(=O)C(=O)N2CCCn2ccnc2)cc1OC (stereo not given),.,.,.,-6,.,.
C=C(C)Cn1c(SCC#N)nc2ccccc2c1=O,7,1.1,12,13,4,-8
c1ccc(CCNc2ncnc3c2cnn3-c2ccccc2)cc1,73*,.,.,.,.,.
O=C(CSc1nnc(CNc2ccccc2)o1)N1CCCc2ccccc21,19,0.9,9,4,-5,-1
C(=N\n1cnnc1)/c1ccc(Sc2nnnn2-c2ccccc2)o1,.,.,.,0,.,.
COc1ccc(S(=O)(=O)N2CCN(Cc3cccc(OC)c3)CC2)cc1,.,.,.,2,.,.
Oc1ccccc1-c1cc(-c2ccccc2)no1,.,1.2,3,.,43*,-3
CCOc1ccc2nc(NC(=O)CSc3nnnn3C3CCCCC3)sc2c1,44,0.9,16,7,42*,-5
COCc1cc(CN2CCCC2)c(O)c2ncccc12,10,1.3,-1,-6,-2,34
Cc1ccc(Cl)cc1N1CCN(Cc2nnnn2C2CCCCC2)CC1,37,1.6,5,9,58*,-22
SMILES,tolC growth inh,PLAP act,PostGolgi yeast,HePTP inh,PostGolgi ctrl,Ecoli WT expand
CN(Cc1ccccc1)c1nc2c(c(=O)n(C)c(=O)n2C)n1CCCc1ccccc1,100*,2.1*,0,-2,43*,-16
CCCCNC(=O)CCC(=O)Nc1ncc(-c2ccc(C)cc2)n1C,1,2*,-5,-4,9,0
COC(=O)c1cc(OC)c(OC)cc1NC(=O)CSc1nnnn1Cc1ccccc1,12,1.2,-6,9,38*,-13
COc1ccc(-n2ncc3c(N4CCC(C)CC4)ncnc32)cc1,52,.,.,11,.,.
c1coc(Cn2c(SCc3nc4ccccc4[nH]3)nnc2-c2cnccn2)c1,-6,2.2*,-6,8,-4,9
CCn1c(-c2cc(-c3ccc(OC(C)C)cc3)nc3ccccc23)n[nH]c1=S,.,2.2*,1,.,16,3
O=C(CSc1nc2ccccc2[nH]1)N1CCN(c2ccc(F)cc2)CC1,20,1.6,-4,13,-1,0
CCOC(=O)c1cccc(NC(=O)COc2ccc(OC)cc2)c1,.,.,.,-2,.,.
